Several values for one entry are separate records, joined by “and”; a condition that tells them apart may be missing. Equal values may be shown once.
How the values were obtained:
[1] = system: MT4; test: Concentration required for 50% of cell death on MT-4 cell lines; assay type: functional, Homo sapiens
How it was run: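 Mock-infected MT-4 cells (5 × 10^5 cells/mL) in fresh culture medium, mixed in microtiter wells with dilutions of test compound. After 5 days, viable cells counted by trypan blue staining. CC50 taken as the compound concentration that reduces the number of mock-infected MT-4 cells by 50%.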

[2] = system: MT4; test: Selectivity index (ratio CC50/EC50) in MT-4 cells is measured; assay type: functional
How it was run: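 Ratio of CC50 to EC50, both from MT-4 cultures read after 5 days by trypan blue viable-cell counts. CC50 is the concentration reducing mock-infected MT-4 cell number by 50%. EC50 comes from HIV-infected MT-4 cells (100 CCID50 per mL, 5 × 10^5 cells/mL).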

[3] = system: CCRF-CEM; test: Effective concentration against HIV-1 induced cytopathicity in CEM cells; assay type: functional, cell-based; details: Homo sapiens
How it was run: (§1)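 CEM cells at 5 × 10^5 cells/mL in fresh medium, infected with HIV-1 or HIV-2 at 100 CCID50 per mL of suspension, then mixed 1:1 with serial compound dilutions. Virus-induced syncytia were counted microscopically after 4 days. EC50 is the concentration reducing syncytium number by 50%.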

[4] = system: CCRF-CEM; test: Effective concentration against HIV-2 induced cytopathicity in CEM cells; assay type: functional, cell-based; details: Homo sapiens; how it was run: as §1
[5] = system: Human immunodeficiency virus; test: Effective concentration against HIV-1 induced cytopathicity in MT-4 cells; assay type: functional, organism-based, MT4
How it was run: (§2)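 MT-4 cells at 5 × 10^5 cells/mL, infected with HIV-1 or HIV-2 at 100 CCID50 per mL, then mixed 1:1 with serial compound dilutions. After 5 days, viable cells in infected and mock-infected cultures were counted by trypan blue exclusion. EC50 is the concentration giving a 50% reduction in virus-induced loss of viable cells.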

[6] = system: MT4; test: Effective concentration against HIV-2 induced cytopathicity in MT-4 cells; assay type: functional, cell-based; details: Homo sapiens; how it was run: as §2
[7] = Human immunodeficiency virus 1, MT4

## CCc1cn([C@@H]2O[C@H](CO[Si](C)(C)C(C)(C)C)[C@@]3(OS(=O)(=O)C=C3N)[C@H]2O[Si](C)(C)C(C)(C)C)c(=O)[nH]c1=O
[1]
  CC50: 5.3 µM
[2]
  Selectivity index: 88

## CC(C)(C)[Si](C)(C)OC[C@H]1O[C@@H](n2ccc(=O)[nH]c2=O)[C@H](O[Si](C)(C)C(C)(C)C)C12OS(=O)(=O)C=C2N (some centres undefined)
[1]
  CC50: 14 µM
[2]
  Selectivity index: 74

## Cc1cn([C@@H]2O[C@H](CO[Si](C)(C)C(C)(C)C)C3(OS(=O)(=O)C=C3N)[C@H]2O[Si](C)(C)C(C)(C)C)c(=O)[nH]c1=O (some centres undefined)
[1]
  CC50: 13 µM
[2]
  Selectivity index: 217
[3]
  EC50: 0.044 µM
[4]
  EC50: > 7 µM

## Cc1cn([C@@H]2O[C@H](CO[Si](C)(C)C(C)(C)C)[C@@]3(OS(=O)(=O)C=C3N)[C@H]2O[Si](C)(C)C(C)(C)C)c(=O)nc1N
[1]
  CC50: 30 µM
[2]
  Selectivity index: 250
[3]
  EC50: 0.05 µM
[4]
  EC50: > 13.5 µM

## CC(C)(C)[Si](C)(C)OC[C@H]1O[C@@H](n2ccc(N)nc2=O)[C@H](O[Si](C)(C)C(C)(C)C)[C@]12OS(=O)(=O)C=C2N
[1]
  CC50: > 350 µM
[2]
  Selectivity index: 460
[3]
  EC50: 1.39 µM
[4]
  EC50: > 350 µM

## CC(C)(C)[Si](C)(C)OC[C@H]1O[C@@H](n2cc(Br)c(=O)[nH]c2=O)[C@H](O[Si](C)(C)C(C)(C)C)[C@]12OS(=O)(=O)C=C2N
[1]
  CC50: 3.6 µM
[5]; mt4
  EC50: 0.32 µM and > 2.4 µM
[2]
  Selectivity index: 11

## CNc1nc(=O)n([C@@H]2O[C@H](CO[Si](C)(C)C(C)(C)C)[C@@]3(OS(=O)(=O)C=C3N)[C@H]2O[Si](C)(C)C(C)(C)C)cc1C
[1]
  CC50: 26 µM
[2]
  Selectivity index: 217
[3]
  EC50: 0.11 µM
[4]
  EC50: > 33 µM

## CC(C)(C)[Si](C)(C)OC[C@H]1O[C@@H]2[C@H](O[Si](C)(C)C(C)(C)C)[C@]13OS(=O)(=O)C=C3Nc1cc(=O)[nH]c(=O)n12
[1]
  CC50: 16 µM
[5]; mt4
  EC50: 5.9 µM and > 12 µM
[2]
  Selectivity index: 2.7

## CC(C)(C)[Si](C)(C)OC[C@H]1O[C@@H](n2cc(I)c(=O)[nH]c2=O)[C@H](O[Si](C)(C)C(C)(C)C)[C@]12OS(=O)(=O)C=C2N
[1]
  CC50: 12 µM
[2]
  Selectivity index: 133
[3]
  EC50: 0.03 µM
[4]
  EC50: > 5.7 µM

## CC(C)(C)[Si](C)(C)OC[C@H]1O[C@@H](n2cc(C(F)(F)F)c(=O)[nH]c2=O)[C@H](O[Si](C)(C)C(C)(C)C)[C@]12OS(=O)(=O)C=C2N
[1]
  CC50: 14 µM
[5]; mt4
  EC50: 0.82 µM and > 6.2 µM
[2]
  Selectivity index: 17
[3]
  EC50: 0.77 µM
[4]
  EC50: > 6.2 µM

## Cc1cn([C@@H]2O[C@H](CO[Si](C)(C)C(C)(C)C)[C@@]3(OS(=O)(=O)C=C3N)[C@H]2O[Si](C)(C)C(C)(C)C)c(=O)nc1N(C)C
[1]
  CC50: 62 µM
[6]
  EC50: > 32 µM
[5]; [7]
  EC50: 0.16 µM
[2]
  Selectivity index: 388

## CC(C)(C)[Si](C)(C)OC[C@H]1O[C@@H](n2c(C#N)cc(=O)[nH]c2=O)[C@H](O[Si](C)(C)C(C)(C)C)[C@]12OS(=O)(=O)C=C2N
[1]
  CC50: 11 µM
[5]; [7]
  EC50: 3.6 µM
[5]; mt4
  EC50: 3.6 µM
[2]
  Selectivity index: 3
[3]
  EC50: 2.1 µM
[4]
  EC50: > 6.6 µM

## COC(=N)c1cc(=O)[nH]c(=O)n1[C@@H]1O[C@H](CO[Si](C)(C)C(C)(C)C)[C@@]2(OS(=O)(=O)C=C2N)[C@H]1O[Si](C)(C)C(C)(C)C
[1]
  CC50: 11 µM
[5]; mt4
  EC50: 2.7 µM and > 6.3 µM
[2]
  Selectivity index: 4.1
[3]
  EC50: 1.1 µM
[4]
  EC50: > 6.3 µM

## CC(C)(C)[Si](C)(C)OC[C@H]1O[C@@H](n2cc(F)c(=O)[nH]c2=O)[C@H](O[Si](C)(C)C(C)(C)C)[C@]12OS(=O)(=O)C=C2N
[1]
  CC50: 5 µM
[5]; mt4
  EC50: 0.5 µM and > 1.3 µM
[2]
  Selectivity index: 10
[3]
  EC50: 0.34 µM
[4]
  EC50: > 6.7 µM

## CNc1ccn([C@@H]2O[C@H](CO[Si](C)(C)C(C)(C)C)[C@@]3(OS(=O)(=O)C=C3N)[C@H]2O[Si](C)(C)C(C)(C)C)c(=O)n1
[1]
  CC50: 12 µM
[5]; mt4
  EC50: 0.68 µM and > 6.8 µM
[2]
  Selectivity index: 18
[3]
  EC50: 3.38 µM
[4]
  EC50: > 6.8 µM

## CN(C)c1ccn([C@@H]2O[C@H](CO[Si](C)(C)C(C)(C)C)[C@@]3(OS(=O)(=O)C=C3N)[C@H]2O[Si](C)(C)C(C)(C)C)c(=O)n1
[1]
  CC50: > 166 µM
[2]
  Selectivity index: 252
[3]
  EC50: 0.75 µM
[4]
  EC50: > 166 µM

Reference: ChEMBL document CHEMBL1127327, “Novel series of TSAO-T derivatives. Synthesis and anti-HIV-1 activity of 4-, 5-, and 6-substituted pyrimidine analogues” (J Med Chem, 1994)
